# Assay results as given in ChEMBL document CHEMBL5058577, “EUbOPEN Chemogenomics Library 2 (Multiplex)” (2022).
# System: Fibroblast
# Assay: Multiplex assay against human fibroblast
# Type: toxicity, cell-based
# Method in brief: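 With compound added, live cells were imaged on a CQ1 microscope at 37°C and 5% CO2; staining with Hoechst33342, BioTracker Green Microtubule Cytoskeleton Dye, MitoTracker Red and Annexin V Alexa Fluor 680 had been done at seeding. The CellPathfinder machine-learning gating scheme split cells into Hoechst high-intensity objects or normal cells, normal cells into healthy, pyknosed or fragmented nuclei, and pyknosed cells into mitotic or apoptotic. The tubulin, mitochondrial-mass and membrane-permeability phenotypes are per cents of healthy-nucleus cells.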
# [1] = 12 h, 1 µM, compound concentration 1 uM, replicate 1
# [2] = 12 h, 1 µM, compound concentration 1 uM, replicate 2
# [3] = 12 h, 10 µM, compound concentration 10 uM, replicate 1
# [4] = 12 h, 10 µM, compound concentration 10 uM, replicate 2
# [5] = 24 h, 1 µM, compound concentration 1 uM, replicate 1
# [6] = 24 h, 1 µM, compound concentration 1 uM, replicate 2
# [7] = 24 h, 10 µM, compound concentration 10 uM, replicate 1
# [8] = 24 h, 10 µM, compound concentration 10 uM, replicate 2
# [9] = 48 h, 1 µM, compound concentration 1 uM, replicate 1
# [10] = 48 h, 1 µM, compound concentration 1 uM, replicate 2
# [11] = 48 h, 10 µM, compound concentration 10 uM, replicate 1
# [12] = 48 h, 10 µM, compound concentration 10 uM, replicate 2
smiles,measurement,setting,value
Cc1noc(-c2ccc(-c3ccc(CC(=O)O)cc3)cc2)c1NC(=O)O[C@H](C)c1ccccc1Cl,Population Apoptotic (%),[1],22%
same,Population Fragmented Nuclei (%),[1],14%
same,Population Healthy Nuclei (%),[1],77%
same,Population Hoechst High Intensity Objects (%),[1],0%
same,Population Membrane Permeable-Phenotype (%),[1],0%
same,Population Mitochondria Different-Phenotype (%),[1],1%
same,Population Mitotic Cells (%),[1],77%
same,Population Normal (%),[1],100%
same,Population Pyknosed Nuclei (%),[1],8%
same,Population Tubulin-Different-Phenotype (%),[1],10%
same,Total Cell Count,[1],106
same,Population Apoptotic (%),[2],58%
same,Population Fragmented Nuclei (%),[2],21%
same,Population Healthy Nuclei (%),[2],60%
same,Population Hoechst High Intensity Objects (%),[2],5%
same,Population Membrane Permeable-Phenotype (%),[2],5%
same,Population Mitochondria Different-Phenotype (%),[2],2%
same,Population Mitotic Cells (%),[2],41%
same,Population Normal (%),[2],95%
same,Population Pyknosed Nuclei (%),[2],18%
same,Population Tubulin-Different-Phenotype (%),[2],26%
same,Total Cell Count,[2],140
same,Population Apoptotic (%),[3],40%
same,Population Fragmented Nuclei (%),[3],20%
same,Population Healthy Nuclei (%),[3],62%
same,Population Hoechst High Intensity Objects (%),[3],1%
same,Population Membrane Permeable-Phenotype (%),[3],1%
same,Population Mitochondria Different-Phenotype (%),[3],6%
same,Population Mitotic Cells (%),[3],60%
same,Population Normal (%),[3],98%
same,Population Pyknosed Nuclei (%),[3],17%
same,Population Tubulin-Different-Phenotype (%),[3],31%
same,Total Cell Count,[3],119
same,Population Apoptotic (%),[4],29%
same,Population Fragmented Nuclei (%),[4],17%
same,Population Healthy Nuclei (%),[4],45%
same,Population Hoechst High Intensity Objects (%),[4],6%
same,Population Membrane Permeable-Phenotype (%),[4],2%
same,Population Mitochondria Different-Phenotype (%),[4],10%
same,Population Mitotic Cells (%),[4],70%
same,Population Normal (%),[4],93%
same,Population Pyknosed Nuclei (%),[4],36%
same,Population Tubulin-Different-Phenotype (%),[4],57%
same,Total Cell Count,[4],90
same,Population Apoptotic (%),[5],20%
same,Population Fragmented Nuclei (%),[5],16%
same,Population Healthy Nuclei (%),[5],78%
same,Population Hoechst High Intensity Objects (%),[5],0%
same,Population Membrane Permeable-Phenotype (%),[5],0%
same,Population Mitochondria Different-Phenotype (%),[5],1%
same,Population Mitotic Cells (%),[5],80%
same,Population Normal (%),[5],100%
same,Population Pyknosed Nuclei (%),[5],4%
same,Population Tubulin-Different-Phenotype (%),[5],10%
same,Total Cell Count,[5],102
same,Population Apoptotic (%),[6],52%
same,Population Fragmented Nuclei (%),[6],30%
same,Population Healthy Nuclei (%),[6],57%
same,Population Hoechst High Intensity Objects (%),[6],2%
same,Population Membrane Permeable-Phenotype (%),[6],1%
same,Population Mitochondria Different-Phenotype (%),[6],7%
same,Population Mitotic Cells (%),[6],47%
same,Population Normal (%),[6],97%
same,Population Pyknosed Nuclei (%),[6],12%
same,Population Tubulin-Different-Phenotype (%),[6],28%
same,Total Cell Count,[6],161
same,Population Apoptotic (%),[7],50%
same,Population Fragmented Nuclei (%),[7],20%
same,Population Healthy Nuclei (%),[7],68%
same,Population Hoechst High Intensity Objects (%),[7],1%
same,Population Membrane Permeable-Phenotype (%),[7],0%
same,Population Mitochondria Different-Phenotype (%),[7],7%
same,Population Mitotic Cells (%),[7],50%
same,Population Normal (%),[7],98%
same,Population Pyknosed Nuclei (%),[7],11%
same,Population Tubulin-Different-Phenotype (%),[7],29%
same,Total Cell Count,[7],122
same,Population Apoptotic (%),[8],32%
same,Population Fragmented Nuclei (%),[8],26%
same,Population Healthy Nuclei (%),[8],41%
same,Population Mitochondria Different-Phenotype (%),[8],10%
same,Population Mitotic Cells (%),[8],67%
same,Population Pyknosed Nuclei (%),[8],31%
same,Population Tubulin-Different-Phenotype (%),[8],65%
same,Total Cell Count,[8],98
same,Population Apoptotic (%),[9],44%
same,Population Fragmented Nuclei (%),[9],18%
same,Population Healthy Nuclei (%),[9],73%
same,Population Hoechst High Intensity Objects (%),[9],1%
same,Population Membrane Permeable-Phenotype (%),[9],1%
same,Population Mitochondria Different-Phenotype (%),[9],1%
same,Population Mitotic Cells (%),[9],55%
same,Population Normal (%),[9],98%
same,Population Pyknosed Nuclei (%),[9],8%
same,Population Tubulin-Different-Phenotype (%),[9],16%
same,Total Cell Count,[9],112
same,Population Apoptotic (%),[10],60%
same,Population Fragmented Nuclei (%),[10],35%
same,Population Healthy Nuclei (%),[10],55%
same,Population Hoechst High Intensity Objects (%),[10],2%
same,Population Membrane Permeable-Phenotype (%),[10],5%
same,Population Mitochondria Different-Phenotype (%),[10],3%
same,Population Mitotic Cells (%),[10],40%
same,Population Normal (%),[10],97%
same,Population Tubulin-Different-Phenotype (%),[10],25%
same,Total Cell Count,[10],171
same,Population Apoptotic (%),[11],23%
same,Population Fragmented Nuclei (%),[11],30%
same,Population Healthy Nuclei (%),[11],55%
same,Population Hoechst High Intensity Objects (%),[11],4%
same,Population Membrane Permeable-Phenotype (%),[11],2%
same,Population Mitochondria Different-Phenotype (%),[11],4%
same,Population Mitotic Cells (%),[11],76%
same,Population Normal (%),[11],95%
same,Population Pyknosed Nuclei (%),[11],13%
same,Population Tubulin-Different-Phenotype (%),[11],35%
same,Total Cell Count,[11],133
same,Population Apoptotic (%),[12],39%
same,Population Fragmented Nuclei (%),[12],40%
same,Population Healthy Nuclei (%),[12],37%
same,Population Hoechst High Intensity Objects (%),[12],2%
same,Population Membrane Permeable-Phenotype (%),[12],0%
same,Population Mitochondria Different-Phenotype (%),[12],10%
same,Population Mitotic Cells (%),[12],60%
same,Population Normal (%),[12],97%
same,Population Pyknosed Nuclei (%),[12],22%
same,Population Tubulin-Different-Phenotype (%),[12],69%
same,Total Cell Count,[12],107
